# Assay outcomes: PubChem BioAssay, several laboratories
# Autophagy mod: alters autophagy in cells | MEF GFP-LC3 puncta imaging; test concentration mostly 10 µM | calls only at 10 µM (by protocol) | hit rate 0.98% among 190,000 | AID 463193;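 active = percentage of spot-positive cells more than 3 SD above its plate mean, without a fluorescence outlier flag or 80% toxicity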;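 note: spot-positive cell cutoff set from DMSO-treated cells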
# PTEN del growth: suppresses growth of cells with PTEN deletion. HCT116 PTEN-null viability, CellTiter-Glo, 60 h; active compounds read low. viability, % at 10 µM. hit rate 1.2% among 140,000. AID 827;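 active = viability at or below a set limit, 4 SD under the median of all tested compounds, cut at about 3.7% in these data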;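 note: PTEN knockout HCT116 line with beta catenin targeted HCT116 as companion control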
# Lmaj promast: Leishmania major promastigote growth inhibition; inhibition, % at 10 µM; AID 1063; Leishmania major promastigotes, resazurin fluorescence viability; hit rate 9% among 200,000; in the data active = inhibition above about 50%;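 note: promastigotes grown with compound for 44 hours at 28 °C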
# bCat KO growth: beta-catenin-lacking colon tumor cell growth suppression; HCT116 beta-catenin knockout viability, CellTiter-Glo, 60 h; active compounds read low; viability, % at 10 µM; hit rate 1.5% among 140,000;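 active = viability at or under a set limit, the compound median less 4 SD, cut at about 6% in these data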;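 note: 0% = Hyamine 1622 control at 20 µM and 100% = untreated cell control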
# Dynein transport: blocks dynein driven cargo transport along microtubules; hit rate 0.47% among 220,000; AID 1381; z-score, hits read low; 3617.4 mouse cells, GR-EGFP nuclear translocation imaging; test concentration mostly 20 µM; stimulated with dexamethasone, 1 µM; active compounds read low;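 active = plate z-score of nuclear minus cytoplasmic receptor signal below a set negative limit, without overly bright fluorescence or cell loss, cut at about -3.5 in these data, passing the limit was not always enough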;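 note: z-score of nuclear minus cytoplasmic ring GR-EGFP intensity difference per well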
#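 Buffer or medium – tet-free medium with charcoal-stripped serum · Signal – automated 10x imaging of fixed Hoechst-stained cells · Also added – dexamethasone agonist, 1.0 µM final, for 30 min · Incubation – induction 48 h, compound 1 h, agonist 30 min · Read-out – GR-EGFP nuclear translocation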
# An asterisk follows results filed as active; i = inactive; · = no result shown; + = active, no number. In the library only some 9.2% were active in any assay of this set; here they are far more common.
SMILES,Autophagy mod,PTEN del growth,Lmaj promast,bCat KO growth,Dynein transport
O=C1CCC/C(=N/Nc2ccc(Cl)cc2)C1,i,·,99*,·,-1.2
Cc1ccc(Nc2c([N+](=O)[O-])ccc3c2=NC2(CCCCC2)N=3)cc1,i,72,51*,73,-0.27
CCNS(=O)(=O)c1ccc(CCC(=O)NCc2ccc(C)cc2)cc1,+,·,1,·,-0.31
COc1cc(/C=C2\SC(=S)N(Nc3ncc(C(F)(F)F)cc3Cl)C2=O)ccc1O,i,106,23,99,-0.3
O=C(/C=C/c1cc2ccccc2o1)c1ccccc1O,·,·,·,·,-0.57
Clc1ccc(Nc2nc(-c3ccncc3)cs2)cc1,i,·,-1,·,-0.46
CC(=O)Nc1ccc(NS(=O)(=O)c2cc([N+](=O)[O-])ccc2C)cc1,i,·,-1,·,-0.028
CC(=O)C(N=Nc1ccccc1)(Sc1nnc(-c2ccccc2)n1-c1ccccc1)C(=O)Nc1ccccc1 (centres undefined),i,69,78*,78,0.12
CCn1cc(CNC(=O)c2cc(-c3ccccc3OC)nc3ccccc23)c(C)n1,i,88,-3,85,-0.21
CC(=O)c1ccc(N=C2SCCCN2C(=O)C2CCCC2)cc1,i,·,64*,·,-1.4
CN(C)c1nc(Nc2ccccc2)nc(N(C)C)n1,i,75,39,65,-0.53
OCCNCCCCOc1ccc(F)cc1,i,86,63*,88,1.4
C/C(=N\Nc1ccc(Cl)c(C(=O)O)c1)c1ccccn1,·,·,·,·,-0.19
CCN1CCN(c2ccc(NC(=O)c3ccc(F)cc3)cc2Cl)CC1,i,·,12,·,-0.072
CCOC(=O)C(Oc1ccc(=O)n(-c2ccccc2)n1)C(C)=O (centres undefined),i,103,-6,100,-0.42
COc1ccc(NS(=O)(=O)c2cccc(NC(=O)CCC(=O)c3ccc(Cl)cc3)c2)cc1,i,65,80*,73,-0.61
O=C(COC(=O)c1cc(Cl)ccc1[N+](=O)[O-])NCc1ccc(Cl)cc1Cl,i,84,62*,99,2.1
CCCc1[nH]nc2c1C(c1ccccc1OCC)C(C#N)=C(N)O2 (centres undefined),i,101,54*,94,0.57
CC(=O)Nc1ccc(S(=O)(=O)NC2(C(F)(F)F)N=C(c3ccccc3)NC2=O)cc1 (centres undefined),i,105,-4,108,-0.44
c1ccc2c(c1)oc1c(N3CCOCC3)ncnc12,i,93,-3,97,-0.53
O=C(CCc1nnc(C2CCCCC2)o1)N1CCCCC1CCn1cccn1 (centres undefined),i,·,-4,·,0.79
NC1=NC(c2cn[nH]c2-c2ccc(F)cc2)n2c(nc3ccccc32)N1 (centres undefined),i,·,-8,·,0.53
CCCc1sc(N/N=C/c2ccccn2)nc1-c1ccc(F)cc1,i,3.1*,96*,3.2*,1.3
CCc1cccc(OCCCCN(CC)CC)c1,i,82,98*,85,-0.56
CCCOc1ccc(NC(=O)CC2C(=O)N(CC)C(=S)N2CCCN2CCN(Cc3ccccc3)CC2)cc1 (centres undefined),i,·,99*,·,-1.1
SMILES,Autophagy mod,PTEN del growth,Lmaj promast,bCat KO growth,Dynein transport
O=C(N/C(=C/c1ccc(Cl)cc1)C(=O)N1CCCC1)c1ccccc1,·,·,·,·,0.7
O=C(NC1CC2CCCC(C1)N2Cc1ccco1)NC12CC3CC(CC(C3)C1)C2 (centres undefined),i,59,89*,57,-0.77
CC1CC(C)CN(c2cc(=O)n(Cc3ccc(F)cc3)c(=O)[nH]2)C1 (centres undefined),i,89,10,96,0.67
COc1ccc(OC)c(CNC(=O)c2coc(=O)c3ccccc23)c1,i,·,3,·,-0.67
CC1CCCCN1S(=O)(=O)c1ccc(C(=O)Nc2nnc(-c3ccncc3)o2)cc1 (centres undefined),i,·,8,·,-0.72
COc1cccc(-c2nnc3sc(-c4ccccc4)nn23)c1,i,78,-10,85,0.054
c1coc(-c2nc3nc4ccccc4nc3n2-c2ccc3c(c2)OCCO3)c1,i,69,84*,74,2.4
CC(=O)c1ccc(N2CCN(C(=O)c3ccco3)CC2)c(F)c1,i,100,-5,99,0.21
Fc1ccc(N2CCN(C3=Nc4cccc5cccc3c45)CC2)cc1,i,·,98*,·,0.6
CC(C)(C)C(=O)Cn1c(=N)n(Cc2ccccc2)c2ccccc21,i,79,58*,83,1.8
Cc1cccn2c(=O)c3cc(S(=O)(=O)c4ccccc4)c(=N)n(Cc4ccco4)c3nc12,i,·,31,·,-1.3
O=C(NNc1ccc(O)cc1)c1ccc(Br)cc1,i,·,98*,·,-0.1
N#C/C(=C\c1ccccc1)c1nc2ncccc2[nH]1,i,95,66*,97,-0.81
Cc1cccc(S(=O)(=O)Nc2nc3ccccc3nc2NCc2ccc3c(c2)OCO3)c1,i,89,-4,105,-0.69
O=C1CC(c2cccc([N+](=O)[O-])c2)c2c(ccc3ccccc23)N1 (centres undefined),i,26,100*,23,-0.037
CC(C)(C)NCc1cccn1-c1sc2c(c1C#N)CCCC2,i,72,78*,74,0.0069
CCn1c2ccccc2c2cc(NC(=O)CSc3nnc(-c4ccccc4)o3)ccc21,i,26,85*,30,0.33
COc1ccc(OC)c(C(=O)Cn2c3[n+](c4ccc(C(F)(F)F)cc42)CCCCC3)c1,i,·,99*,·,-0.41
FC(F)(F)c1cnc(/C=C/Nc2ccccc2Cl)c(Cl)c1,i,83,-3,81,0.12
COc1ccc(/C=C/C(=O)c2ccncc2)c2ccccc12,i,33,98*,20,-0.51
Cc1ccccc1-c1ncc(CN2CCC(CO)(CCCc3ccccc3)CC2)cn1,i,·,2,·,-0.13
Cc1cccc(N(C(=O)c2nsc(Cl)c2Cl)C(C(=O)NC2CCCC2)c2ccc(O)cc2)c1C (centres undefined),i,49,98*,53,0.87
CCc1[nH]nc2c1C(C1C=CCCC1)C(C#N)=C(N)O2 (centres undefined),i,·,97*,·,-1.6
O=C(CN1C(=O)C2CC=CCC2C1=O)Nc1nc2ccccc2s1 (centres undefined),i,·,3,·,0.48
O=C(Nc1ccncc1)c1cn(-c2ccccc2)nc1-c1cccs1,i,58,95*,60,0.18
CC(C)N1C(=O)S/C(=C/c2cccnc2)C1=O,i,78,71*,80,-1.3
